Published values gathered from unrelated publications.
Target: Alpha-2A adrenergic receptor (ADRA2A, Homo sapiens, UniProt P08913)
Concentration: 10 µM
One construct used (P08913 1-465): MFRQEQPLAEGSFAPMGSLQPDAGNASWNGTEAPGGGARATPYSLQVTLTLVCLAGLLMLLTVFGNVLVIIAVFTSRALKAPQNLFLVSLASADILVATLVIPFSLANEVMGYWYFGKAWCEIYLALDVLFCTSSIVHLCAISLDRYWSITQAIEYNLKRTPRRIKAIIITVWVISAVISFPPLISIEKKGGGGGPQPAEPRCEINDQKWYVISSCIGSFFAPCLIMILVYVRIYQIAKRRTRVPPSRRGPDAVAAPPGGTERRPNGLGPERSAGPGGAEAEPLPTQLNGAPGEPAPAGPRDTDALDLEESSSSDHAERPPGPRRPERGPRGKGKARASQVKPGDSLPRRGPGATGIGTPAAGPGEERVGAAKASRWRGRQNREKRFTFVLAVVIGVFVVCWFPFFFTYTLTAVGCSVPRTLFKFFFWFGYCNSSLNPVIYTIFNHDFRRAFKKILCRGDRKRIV

COc1cc(NC(C)=O)c(Cl)cc1C(=O)Nc1nccs1 — inhibition (cell-free assay): -7%
Ic1cccc2cnccc12 — inhibition (ligand displacement; radioligand): 13%
CN([C@@H]1CCc2c(CC(=O)O)c3ccccc3n2C1)S(=O)(=O)c1ccc(F)cc1 — inhibition (ligand displacement): -3.89%
CCN(Cc1ccccc1C(F)(F)F)C(=O)C1CCN(S(=O)(=O)c2ccc3[nH]ncc3c2)CC1 — inhibition (ligand displacement; radioligand): 37%
CCCNc1nc2ccccc2n1Cc1ccc(Cl)cc1 — inhibition (ligand displacement): 90.2%
O=C1c2ccccc2C(=O)N1CC#Cc1ccc2c(c1)C=C([N+](=O)[O-])C(C(F)(F)F)O2 (centres unmarked) — inhibition (ligand displacement; radioligand): 88%
O=C(c1ccc(Cl)cc1)N(Cc1ccccc1)C1CCCCC1 — inhibition (cell-free assay): 4%
CCN(CC)c1ccc(C2Nc3ccc(C(=O)c4ccccc4)cc3NC3=C2C(=O)CC(C)(C)C3)cc1 (centres unmarked) — inhibition (ligand displacement; radioligand): 5%
Cc1cc(-c2nc(CN3CCNCC3)no2)cc2c1C(=O)N(Cc1ccc(OC(F)(F)F)cc1)C2 — inhibition (ligand displacement; radioligand): 41%
N#Cc1cc(Cn2c(N3CCCC3)nc3ccccc32)ccc1F — inhibition (ligand displacement): 31.6%
CC(=O)C1=C(C)N(c2cccc(C(F)(F)F)c2)C(=O)N[C@H]1c1ccc(C#N)nc1 — inhibition (ligand displacement): -8.89%
